Experimental data published in ChEMBL document CHEMBL1130109, “Novel 99mTc aminobisthiolato/monothiolato "3 + 1" mixed ligand complexes: structure-activity relationships and preliminary in vivo validation as brain blood flow imaging agents” (J Med Chem, 1997).
Where “and” joins values, the source holds several entries; their conditions need not be identical. Equal entries are not always repeated. Blank lines part the entries; values can stand above or below the substance they belong to.

What was measured:
Mus musculus [1] = species on record: Mus musculus; test: Biodistribution in mice lungs at 10 min of post injection; type: ADME, organism-based, Lung; settings: in vivo
Outline: (§1)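 Male Swiss Albino mice (19–34g, at least five per group) were injected in the tail vein with HPLC-purified 99mTc complex in 50% methanol (0.1 mL, 2–3 μCi). Killed by cardiectomy under slight ether anesthesia at 5, 10, 30 or 60 min. Organs were excised, weighed and γ-counted against standards of 1% injected dose, as % ID/organ. Bladder plus excreted urine was not weighed. Stomach and intestines were not emptied.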

Mus musculus [2] = species on record: Mus musculus; test: Percentage biodistribution in mouse blood, 30 minutes post injection; type: ADME, organism-based; settings: in vivo, 0.5 h
Outline: (§2)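 Mice (Swiss Albino males, 19–34g, ≥5/group) received tail-vein HPLC-purified 99mTc complex (0.1 mL, 2–3 μCi, 50% methanol) and were killed by cardiectomy under ether at set times. Blood % ID was computed from measured activity and sample weight, with blood taken as 7% of body weight, against 1%-dose standards.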

Mus musculus [3] = species on record: Mus musculus; test: Percentage biodistribution in mouse intestine, 5 minutes post injection; type: ADME, organism-based; settings: in vivo; outline: as §1
Mus musculus [4] = species on record: Mus musculus; test: Percentage biodistribution in mouse liver, 5 minutes post injection; type: ADME, organism-based; settings: in vivo; outline: as §1
Mus musculus [5] = species on record: Mus musculus; test: Percentage biodistribution in mouse brain, 30 minutes post injection; type: ADME, organism-based; settings: in vivo, 0.5 h; outline: as §1
Mus musculus [6] = species on record: Mus musculus; test: Percentage biodistribution in mouse blood, 60 minutes post injection; type: ADME, organism-based; settings: in vivo, 1 h; outline: as §2
Mus musculus [7] = species on record: Mus musculus; test: Percentage biodistribution in mouse heart, 30 minutes post injection; type: ADME, organism-based; settings: in vivo, 0.5 h; outline: as §1
Mus musculus [8] = species on record: Mus musculus; test: Percentage biodistribution in mouse brain, 60 minutes post injection; type: ADME, organism-based; settings: in vivo, 1 h; outline: as §1
Mus musculus [9] = species on record: Mus musculus; test: Percentage biodistribution in mouse brain, 5 minutes post injection; type: ADME, organism-based; settings: in vivo; outline: as §1
Mus musculus [10] = species on record: Mus musculus; test: Percentage biodistribution in mouse brain, 10 minutes post injection; type: ADME, organism-based; settings: in vivo; outline: as §1
Mus musculus [11] = species on record: Mus musculus; test: Biodistribution in mice lungs at 60 min of post injection; type: ADME, organism-based, Lung; settings: in vivo, 1 h; outline: as §1
Mus musculus [12] = species on record: Mus musculus; test: Percentage biodistribution in mouse blood, 5 minutes post injection; type: ADME, organism-based; settings: in vivo; outline: as §2
Mus musculus [13] = species on record: Mus musculus; test: Percentage biodistribution in mouse heart, 60 minutes post injection; type: ADME, organism-based; settings: in vivo, 1 h; outline: as §1
Mus musculus [14] = species on record: Mus musculus; test: Biodistribution in mice liver at 60 minutes of post injection; type: ADME, organism-based; settings: in vivo, 1 h; outline: as §1
Mus musculus [15] = species on record: Mus musculus; test: Percentage biodistribution in mouse lung, 30 minutes post injection; type: ADME, organism-based; settings: in vivo, 0.5 h; outline: as §1
Mus musculus [16] = species on record: Mus musculus; test: Percentage biodistribution in mouse liver, 10 minutes post injection; type: ADME, organism-based; settings: in vivo; outline: as §1
Mus musculus [17] = species on record: Mus musculus; test: Percentage biodistribution in mouse blood, 10 minutes post injection; type: ADME, organism-based; settings: in vivo; outline: as §2
Mus musculus [18] = species on record: Mus musculus; test: Percentage biodistribution in mouse spleen; type: ADME, organism-based; settings: in vivo; outline: as §1
Mus musculus [19] = species on record: Mus musculus; test: Percentage biodistribution in mouse liver, 30 minutes of post injection; type: ADME, organism-based; settings: in vivo, 0.5 h; outline: as §1
Mus musculus [20] = species on record: Mus musculus; test: Percentage biodistribution in mouse intestine, 10 minutes post injection; type: ADME, organism-based; settings: in vivo; outline: as §1
Mus musculus [21] = species on record: Mus musculus; test: Percentage biodistribution in mouse heart, 10 minutes post injection; type: ADME, organism-based; settings: in vivo; outline: as §1
Mus musculus [22] = species on record: Mus musculus; test: Percentage biodistribution in mouse stomach; type: ADME, organism-based; settings: in vivo; outline: as §1
Mus musculus [23] = species on record: Mus musculus; test: Percentage biodistribution in mouse intestine, 60 minutes post injection; type: ADME, organism-based; settings: in vivo, 1 h; outline: as §1
Mus musculus [24] = species on record: Mus musculus; test: Biodistribution in mice bladder plus excreted urine was determined; type: ADME, organism-based; settings: in vivo; outline: as §1
Mus musculus [25] = species on record: Mus musculus; test: Percentage biodistribution in mousee lung, 5 minutes post injection; type: ADME, organism-based; settings: in vivo; outline: as §1
Mus musculus [26] = species on record: Mus musculus; test: Percentage biodistribution in mouse heart, 5 minutes post injection; type: ADME, organism-based; settings: in vivo; outline: as §1
[27] = Partition coefficient (logD7.4); type: physicochemical; settings: octanol/water, pH 7.4
Outline: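 HPLC-purified 99mTc complex (0.1 mL) was added to 2 mL each of 1-octanol and 0.125 M phosphate buffer, pH 7.4. The mix was vortexed and centrifuged at 5000 rpm for 5 min. Three 0.2 mL samples per layer were γ-counted. Mean cpm/mL of octanol was divided by that of buffer.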

Mus musculus [28] = species on record: Mus musculus; test: Percentage biodistribution in mouse intestine, 30 minutes post injection; type: ADME, organism-based; settings: in vivo, 0.5 h; outline: as §1
[29] = % ID/gram in brain divided by %ID/gram in blood at 60 minutes.; type: functional, tissue-based
Outline: (§3)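 Male Swiss Albino mice (19–34g, at least five per group) got HPLC-purified 99mTc complex in 50% methanol, 0.1 mL, 2–3 μCi, by tail vein. They were killed by cardiectomy under light ether at 5, 10, 30 or 60 min. % ID/g (% ID/organ ÷ organ weight) of brain was divided by that of blood; blood assumed 7% of body weight.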

[30] = Retention ratio is measured as the brain uptake (%ID/organ) at 30 min pi divided by the brain uptake at 5 min pi.; type: functional
Outline: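 Brain % ID/organ in tail-vein-injected male Swiss Albino mice (0.1 mL, 2–3 μCi purified 99mTc complex in 50% methanol; γ-counted after cardiectomy under ether). Mean brain % ID/organ at 30 min pi was divided by the mean at 5 min pi.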

[31] = % ID/gram in brain divided by %ID/gram in blood at 5 minutes.; type: functional, tissue-based; outline: as §3
[32] = % ID/gram in brain divided by %ID/gram in blood at 10 minutes.; type: functional, tissue-based; outline: as §3

ID/organ (Mus musculus [1]): 9.78% | ID/organ (Mus musculus [2]): 5.14% and 1.29% | ID/organ (Mus musculus [3]): 9.22% and 8.31% | ID/organ (Mus musculus [4]): 17.06% and 10.73% | ID/organ (Mus musculus [5]): 0.56% and 1.71% | ID/organ (Mus musculus [6]): 1.21% | ID/organ (Mus musculus [7]): 0.28% and 0.19% | ID/organ (Mus musculus [8]): 1.54% | ID/organ (Mus musculus [9]): 2.26% and 3.01% | ID/organ (Mus musculus [10]): 2.47% | ID/organ (Mus musculus [11]): 1.79% | ID/organ (Mus musculus [12]): 6.09% and 2.02% | ID/organ (Mus musculus [13]): 0.12% | ID/organ (Mus musculus [14]): 35.12% | ID/organ (Mus musculus [15]): 3.49% and 3.09% | ID/organ (Mus musculus [16]): 14.14% | ID/organ (Mus musculus [17]): 1.53% | ID/organ (Mus musculus [18]): 0.61% and 0.21% | ID/organ (Mus musculus [19]): 27.33% and 25.58% | ID/organ (Mus musculus [20]): 9.61% | ID/organ (Mus musculus [21]): 0.46% | ID/organ (Mus musculus [22]): 2.43% and 2.34% | ID/organ (Mus musculus [23]): 33.7% | ID/organ (Mus musculus [24]): 2.24% and 6.87% | ID/organ (Mus musculus [25]): 11.03% and 15.37% | ID/organ (Mus musculus [26]): 0.81% and 0.74% | logD [27]: 2.54 and 2.63 | ID/organ (Mus musculus [28]): 21.19% and 18.99%
Substance: [4-methoxythio)phenolato][N,N-bis(2-mercaptoethyl)-N',N'-diethylethylenediamine] oxotechnetium [listing 1 of 2 here]

Substance: [4-methoxythio)phenolato][N,N-bis(2-mercaptoethyl)-N',N'-diethylethylenediamine] oxotechnetium [listing 2 of 2 here]
Ratio [29]: 4.23 | Retention ratio [30]: 0.25 and 0.57 | Ratio [31]: 1.7 and 4.43 | Ratio [32]: 4.71
